Experiments:
K562 = test: Growth inhibition of human K562 cells expressing p210Bcr/Abl after 96 hrs by trypan blue exclusion assay; format: functional, cell-based; settings: K562, 96 h
How it was run: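 K562 cells were kept in RPMI with 10% FBS and penicillin–streptomycin at 37 °C under 5% CO2. Cells were seeded at 1 × 10^5 cells/mL with a range of compound concentrations, using DMSO as the negative control. After 96 h, viability was counted by Trypan blue exclusion and expressed as percent of DMSO control to derive GI50.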

DU-145 = test: Growth inhibition of human DU145 cells after 96 hrs by trypan blue exclusion assay; format: functional; settings: DU-145, 96 h

| SMILES | GI50 (K562) | GI50 (DU-145) |
| --- | --- | --- |
| O=C(/C(=C\c1ccc(F)c([N+](=O)[O-])c1)SCc1ccc(Br)cc1)c1ccc(Cl)c([N+](=O)[O-])c1 | > 100 µM | > 100 µM |
| Cc1ccc(/C=C(/SCc2ccc(Cl)cc2)C(=O)c2ccc(Cl)cc2)s1 | 50 µM | 50 µM |
| Cc1ccsc1/C=C(/SCc1ccc(Cl)cc1)C(=O)c1ccc(Cl)cc1 | 50 µM | 50 µM |
| O=C(/C(=C\c1ccccc1OCc1ccccc1)S(=O)(=O)c1ccc(F)cc1)c1ccc(Cl)cc1 | 1 µM | 1 µM |
| COc1ccc(/C=C(\C(=O)c2ccc(Br)cc2)S(=O)(=O)c2ccc(Br)cc2)c(F)c1 | 1 µM | 10 µM |
| O=C(O)c1ccc(C(=O)/C(=C\c2ccc(Br)cc2)SCc2ccc(Br)cc2)cc1 | 1 µM | 1 µM |
| Cc1ccc(CS/C(=C/c2c(O)cc(O)cc2O)C(=O)c2ccc(Cl)cc2)cc1 | 50 µM | 50 µM |
| Cc1ccc(CS(=O)(=O)/C(=C/c2ccccc2Br)C(=O)c2ccc(Cl)cc2)cc1 | 25 µM | 25 µM |
| O=C(/C(=C\c1ccc(Cl)cc1Cl)S(=O)(=O)c1ccc(Br)cc1)c1ccc(Cl)cc1 | 25 µM | 50 µM |
| O=C(/C(=C\c1ccc(Cl)c([N+](=O)[O-])c1)Sc1ccc(Br)cc1)c1ccc(Br)cc1 | 1 µM | 10 µM |
| COc1ccc(/C=C(\C(=O)c2ccc(Br)cc2)S(=O)(=O)c2ccc(C)cc2)cc1 | 1 µM | 1 µM |
| O=C(/C(=C\c1ccc(O)c([N+](=O)[O-])c1)SCc1ccc(Br)cc1)c1c(F)c(F)c(F)c(F)c1F | 10 µM | 10 µM |
| O=C(/C(=C\c1ccc(Br)cc1)S(=O)(=O)Cc1ccc(F)cc1)c1ccc(Br)cc1 | 10 µM | 25 µM |
| COc1ccc(C(=O)/C(=C\c2ccc(Cl)cc2)S(=O)(=O)c2ccc(Cl)cc2)cc1 | 4 µM | 4 µM |
| CN(C)c1ccc(/C=C(/SCc2ccc(Cl)cc2)C(=O)c2ccc([N+](=O)[O-])cc2)cc1 | 50 µM | > 100 µM |
| O=C(/C(=C\c1c(O)cc(O)cc1O)S(=O)(=O)c1ccccc1Br)c1ccc(Br)cc1 | 50 µM | 50 µM |
| Cc1ccc(S/C(=C/c2ccc(Cl)cc2)C(=O)c2ccc(Br)cc2)cc1 | 1 µM | 10 µM |
| CCOc1ccc(/C=C(/Sc2ccccc2Cl)C(=O)c2ccc(Cl)cc2)cc1OC | 1 µM | 50 µM |
| O=C(C(=Cc1ccc(Br)cc1)S(=O)(=O)Cc1ccc(I)cc1)c1ccc(Br)cc1 | > 50 µM | > 50 µM |
| CCOc1ccc(/C=C(/SCc2ccc(C)cc2)C(=O)c2ccc(Cl)cc2)cc1OC | 25 µM | 25 µM |
| O=C(/C(=C\c1ccc(O)cc1O)Sc1ccc(Br)cc1)c1ccc(Cl)cc1 | 25 µM | 50 µM |
| O=C(O)c1ccc(C(=O)/C(=C\c2ccc(Br)cc2)SCc2ccc(F)cc2)cc1 | > 100 µM | > 100 µM |
| COc1ccccc1/C=C(/SCc1ccc(C)cc1)C(=O)c1ccc(Cl)cc1 | 10 µM | 10 µM |
| COc1ccc(S/C(=C/c2ccc(Cl)cc2Cl)C(=O)c2ccc(Br)cc2)cc1 | 1 µM | 1 µM |
| COc1ccccc1/C=C(\C(=O)c1ccc(Cl)cc1)S(=O)(=O)Cc1ccc(C)cc1 | 10 µM | 10 µM |

| SMILES | GI50 (K562) | GI50 (DU-145) |
| --- | --- | --- |
| Cc1ccc(CS(=O)(=O)/C(=C/c2ccc(S(C)(=O)=O)cc2)C(=O)c2ccc(Br)cc2)cc1 | 1 µM | 10 µM |
| Cc1ccc(S(=O)(=O)/C(=C/c2ccc(F)cc2F)C(=O)c2ccc(Br)cc2)cc1 | > 100 µM | > 100 µM |
| Cc1ccc(CS(=O)(=O)/C(=C/c2ccc(Br)cc2)C(=O)c2ccc(Cl)cc2)cc1 | 10 µM | 25 µM |
| O=C(/C(=C\c1c[nH]c2ccccc12)SCc1ccc(F)cc1)c1ccc(Cl)cc1 | 1 µM | 1 µM |
| Cc1ccc(S/C(=C/c2ccc[nH]2)C(=O)c2ccc(Cl)cc2)cc1 | 10 µM | 10 µM |
| O=C(/C(=C\c1ccc(Br)cc1)SCc1ccc(F)cc1)c1ccc(Cl)cc1 | 1 µM | 9 µM |
| CSc1ccc(/C=C(/SCc2ccc(C)cc2)C(=O)c2ccc(Br)cc2)cc1 | 10 µM | > 100 µM |
| Cc1ccc(S/C(=C/c2c(F)c(F)c(F)c(F)c2F)C(=O)c2ccc(Cl)cc2)cc1 | 25 µM | 25 µM |
| Cc1ccc(CS/C(=C/c2ccc(Cl)c([N+](=O)[O-])c2)C(=O)c2ccc(C(=O)O)cc2)cc1 | 1 µM | 1 µM |
| O=C(/C(=C\c1cccc(Cl)c1Cl)SCc1ccc(Cl)cc1)c1ccc(Cl)cc1 | 1 µM | 10 µM |
| O=C(/C(=C\c1ccc(O)c([N+](=O)[O-])c1)Sc1ccc(Br)cc1)c1c(F)c(F)c(F)c(F)c1F | 1 µM | 1 µM |
| COc1ccc(/C=C(/SCc2ccc(F)cc2)C(=O)c2ccc(Br)cc2)cc1O | 1 µM | 1 µM |
| COc1cc(OC)c(/C=C(/SCc2ccc(Cl)cc2)C(=O)c2ccc([N+](=O)[O-])cc2)c(OC)c1 | 50 µM | > 100 µM |
| COc1ccc(/C=C(/SCc2ccc(F)cc2)C(=O)c2ccc(C(=O)O)cc2)cc1O | 1 µM | 10 µM |
| O=C(/C(=C\c1c(O)cc(O)cc1O)Sc1ccccc1Br)c1ccc(Br)cc1 | > 100 µM | > 100 µM |
| CSc1ccc(/C=C(\C(=O)c2ccc(Cl)cc2)S(=O)(=O)Cc2ccc(C)cc2)cc1 | 25 µM | 10 µM |
| Cc1ccc(C)c(/C=C(/SCc2ccc(Cl)cc2)C(=O)c2ccc(Cl)cc2)c1 | 10 µM | 10 µM |
| O=C(C(=Cc1ccc(Br)cc1)S(=O)(=O)Cc1ccccc1Cl)c1ccc(Cl)cc1 | 1 µM | 1 µM |
| Cc1ccc(/C=C(\C(=O)c2ccc([N+](=O)[O-])cc2)S(=O)(=O)Cc2ccc(Cl)cc2)s1 | 10 µM | 25 µM |
| CCOc1cc(/C=C(\C(=O)c2ccc(Cl)cc2)S(=O)(=O)Cc2ccc(Cl)cc2)ccc1O | 10 µM | 10 µM |
| Cc1ccc(/C=C(/Sc2ccc(F)cc2)C(=O)c2ccc(Cl)cc2)s1 | 25 µM | 25 µM |
| Cc1ccc(S(=O)(=O)/C(=C/c2cccs2)C(=O)c2ccc(Cl)cc2)cc1 | 50 µM | 25 µM |
| Cc1ccc(CS/C(=C/c2ccc(Cl)cc2)C(=O)c2ccc(Cl)cc2)cc1 | 1 µM | 10 µM |
| COc1ccc(/C=C(\C(=O)c2ccc(Br)cc2)S(=O)(=O)Cc2ccc(Cl)cc2)c(O)c1 | 10 µM | 10 µM |
| COc1ccc(/C=C(/Sc2ccc(Br)cc2)C(=O)c2ccc(Cl)cc2)cc1 | 1 µM | 50 µM |

| SMILES | GI50 (K562) | GI50 (DU-145) |
| --- | --- | --- |
| O=C(/C(=C\c1ccc(Cl)cc1)SCc1ccc(F)cc1)c1ccc(Cl)cc1 | 1 µM | 10 µM |
| COc1ccc(OC)c(/C=C(/SCc2ccc(Cl)c(Cl)c2)C(=O)c2ccc(Cl)cc2)c1 | 10 µM | 10 µM |
| Cc1ccc(/C=C(\C(=O)c2ccc(Cl)cc2)S(=O)(=O)Cc2ccc(Cl)cc2Cl)s1 | 25 µM | 10 µM |
| Cc1ccc(S/C(=C/c2ccc(F)c(C)c2)C(=O)c2ccc(Br)cc2)cc1 | 1 µM | 25 µM |
| O=C(/C(=C\c1ccc(F)cc1F)Sc1ccc(Br)cc1)c1ccc(Cl)cc1 | 1 µM | 1 µM |
| COc1cc(/C=C(/SCc2ccc(Br)cc2)C(=O)c2ccc(Br)cc2)cc([N+](=O)[O-])c1O | 25 µM | 25 µM |
| O=C(/C(=C\c1c[nH]c2ccc(Br)cc12)SCc1ccc(F)cc1)c1ccc(Cl)cc1 | 1 µM | 50 µM |
| O=C(/C(=C\c1ccc(O)cc1O)SCc1cccc(Cl)c1)c1ccc(Br)cc1 | 25 µM | 50 µM |
| COc1ccc(/C=C(\C(=O)c2ccc(Br)cc2)S(=O)(=O)Cc2ccc(Cl)cc2)cc1 | 10 µM | 25 µM |
| O=C(/C(=C\c1ccc[nH]1)SCc1ccc(Cl)cc1)c1ccc(Cl)cc1 | 10 µM | 10 µM |
| COc1ccc(/C=C(/SCc2ccc(Cl)cc2)C(=O)c2ccc(Br)cc2)cc1O | 1 µM | 1 µM |
| Cc1ccc(S(=O)(=O)/C(=C/c2ccc(N(C)C)cc2)C(=O)c2ccc(Br)cc2)cc1 | > 100 µM | 50 µM |
| Cc1ccc(CS/C(=C/c2cc(C)ccc2C)C(=O)c2ccc(Cl)cc2)cc1 | 10 µM | 10 µM |
| Cc1ccsc1/C=C(\C(=O)c1ccc(Cl)cc1)S(=O)(=O)Cc1ccc(F)cc1 | 1 µM | 10 µM |
| Cc1ccc(CS(=O)(=O)/C(=C/c2ccc(N(C)C)cc2)C(=O)c2ccc(Cl)cc2)cc1 | 50 µM | 50 µM |
| COc1ccccc1/C=C(/SCc1ccc(F)cc1)C(=O)c1ccc(Br)cc1 | 10 µM | 10 µM |
| Cc1ccc(CS(=O)(=O)/C(=C/c2ccc(C)s2)C(=O)c2ccc(Cl)cc2)cc1 | 25 µM | 25 µM |
| O=C(/C(=C\c1c[nH]c2ccccc12)S(=O)(=O)Cc1ccc(F)cc1)c1ccc(Cl)cc1 | 50 µM | 50 µM |
| O=C(O)c1ccc(C(=O)/C(=C\c2ccccc2F)SCc2ccc(Br)cc2)cc1 | 10 µM | 10 µM |
| O=C(/C(=C\c1ccc(O)c([N+](=O)[O-])c1)S(=O)(=O)Cc1ccccc1Cl)c1ccc(Cl)cc1 | 10 µM | 10 µM |
| O=C(/C(=C\c1ccc(Br)c([N+](=O)[O-])c1)S(=O)(=O)c1ccc(Br)cc1)c1ccc(Br)cc1 | 10 µM | 10 µM |
| O=C(/C(=C\c1ccccc1OCc1ccccc1)SCc1ccc(F)cc1)c1ccc(Br)cc1 | 1 µM | 1 µM |
| O=C(/C(=C\c1ccc([N+](=O)[O-])c(O)c1)Sc1ccc(Br)cc1)c1c(F)c(F)c(F)c(F)c1F | 1 µM | 1 µM |
| O=C(/C(=C\c1ccc(F)cc1)S(=O)(=O)c1ccc(Br)cc1)c1ccc(Br)cc1 | 10 µM | 4 µM |
